According to the M2OR odorant receptor database:

Target: T1, OR52D1 (Homo sapiens) (UniProt Q9H346)
T1 sequence (whole entry): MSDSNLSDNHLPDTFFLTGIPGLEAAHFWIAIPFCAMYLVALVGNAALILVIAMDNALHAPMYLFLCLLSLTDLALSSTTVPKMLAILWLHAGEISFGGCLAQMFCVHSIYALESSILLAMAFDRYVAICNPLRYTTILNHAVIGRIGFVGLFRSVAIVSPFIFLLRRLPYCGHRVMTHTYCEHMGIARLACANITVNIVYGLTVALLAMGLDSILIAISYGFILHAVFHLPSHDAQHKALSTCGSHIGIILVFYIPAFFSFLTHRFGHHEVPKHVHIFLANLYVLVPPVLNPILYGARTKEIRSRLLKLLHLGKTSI
Conditions: stereoisomer not certain
How it was run: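 Whether a receptor–molecule pair is responsive (active) rests on the original authors' judgment that its measured signal was statistically different from baseline. Pairs without that judgment are non-responsive (inactive). Sources used varied assay methods, commonly transient luciferase assays in mammalian cell lines.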

Structure (SMILES)	odorant receptor agonist call;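 note: active if original authors judged signal statistically different from baseline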
COc1ccc(C=O)cc1	active
O=CC=Cc1ccccc1	active
c1ccncc1	inactive
C=CCOC(=O)Cc1ccccc1	inactive
O=Cc1ccccc1	active
CC(C=O)Cc1ccc2c(c1)OCO2 (stereo not given)	active
CC(=O)CCc1ccc2c(c1)OCO2	inactive
C=CCc1ccc2c(c1)OCO2	inactive
Cc1c([N+](=O)[O-])c(C)c([N+](=O)[O-])c(C(C)(C)C)c1[N+](=O)[O-]	inactive
C=CCc1ccc(OC)cc1	active
